Measured values reported in ChEMBL document CHEMBL1127320, “Dual-action cephalosporins incorporating a 3'-tertiary-amine-linked quinolone” (J Med Chem, 1994).
Values after ≈ are worked out from the molar mass of the structure shown.

Tests used:
Escherichia coli [1] = assay: Minimum inhibitory concentration for DC2, a permeability mutant
How it was run: (§1)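 MICs were determined by agar dilution with 2-fold dilutions giving final 128–0.0156 µg/mL, extended to 0.000977 µg/mL where needed. Streptococci were tested on brain heart infusion agar plus 20 units/mL catalase, Proteus on Mueller-Hinton with 3% agar, and others on Mueller-Hinton agar. Inocula were 100-fold-diluted overnight cultures, about 3 × 10^4 CFU/spot, read after overnight incubation at 36 °C.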

Citrobacter freundii = assay: In vitro minimum inhibitory concentration was measured against Citrobacter freundii BS-16 (beta lactamase producer) strain.; format: functional; how it was run: as §1
Pseudomonas aeruginosa [2] = assay: In vitro minimum inhibitory concentration was measured against Pseudomonas aeruginosa 18S/H strain.; format: functional
How it was run: (§2)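 Streptococci were tested on brain heart infusion agar plus 20 units/mL catalase, Proteus on Mueller-Hinton with 3% agar, and others on Mueller-Hinton agar. Inocula were 100-fold-diluted overnight cultures, about 3 × 10^4 CFU/spot, read after overnight incubation at 36 °C.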

Escherichia coli [3] = assay: In vitro minimum inhibitory concentration was measured against Escherichia coli ATCC 25922 strain.; format: functional; how it was run: as §2
Proteus mirabilis = assay: In vitro minimum inhibitory concentration was measured against Proteus mirabilis 90 strain.; format: functional; how it was run: as §2
Serratia marcescens = assay: In vitro minimum inhibitory concentration was measured against Serratia marcescens 1071(beta lactamase producer) strain.; format: functional; how it was run: as §2
Enterobacter cloacae [4] = assay: In vitro minimum inhibitory concentration was measured against Enterobacter cloacae p99 (beta lactamase producer) strain.; format: functional
Staphylococcus aureus [5] = assay: In vitro minimum inhibitory concentration was measured against Staphylococcus aureus 67-0 (Methicillin resistant) strain.; format: functional
Micrococcus luteus = assay: In vitro minimum inhibitory concentration was measured against Micrococcus luteus ATCC 9341 strain.; format: functional; how it was run: as §2
Staphylococcus aureus [6] = assay: In vitro minimum inhibitory concentration was measured against Staphylococcus aureus 753 (Methicillin resistant) strain.; format: functional
Escherichia coli [7] = assay: In vitro minimum inhibitory concentration was measured against Escherichia coli 257 strain.; format: functional; how it was run: as §2
[8] = target: T1, Penicillin-binding protein 1B (Escherichia coli K-12) (UniProt P02919); assay: Affinity for penicillin binding protein 1b of Escherichia coli UB1005 (DC0) was evaluated.; set-up: unit not given here
T1 sequence (whole entry): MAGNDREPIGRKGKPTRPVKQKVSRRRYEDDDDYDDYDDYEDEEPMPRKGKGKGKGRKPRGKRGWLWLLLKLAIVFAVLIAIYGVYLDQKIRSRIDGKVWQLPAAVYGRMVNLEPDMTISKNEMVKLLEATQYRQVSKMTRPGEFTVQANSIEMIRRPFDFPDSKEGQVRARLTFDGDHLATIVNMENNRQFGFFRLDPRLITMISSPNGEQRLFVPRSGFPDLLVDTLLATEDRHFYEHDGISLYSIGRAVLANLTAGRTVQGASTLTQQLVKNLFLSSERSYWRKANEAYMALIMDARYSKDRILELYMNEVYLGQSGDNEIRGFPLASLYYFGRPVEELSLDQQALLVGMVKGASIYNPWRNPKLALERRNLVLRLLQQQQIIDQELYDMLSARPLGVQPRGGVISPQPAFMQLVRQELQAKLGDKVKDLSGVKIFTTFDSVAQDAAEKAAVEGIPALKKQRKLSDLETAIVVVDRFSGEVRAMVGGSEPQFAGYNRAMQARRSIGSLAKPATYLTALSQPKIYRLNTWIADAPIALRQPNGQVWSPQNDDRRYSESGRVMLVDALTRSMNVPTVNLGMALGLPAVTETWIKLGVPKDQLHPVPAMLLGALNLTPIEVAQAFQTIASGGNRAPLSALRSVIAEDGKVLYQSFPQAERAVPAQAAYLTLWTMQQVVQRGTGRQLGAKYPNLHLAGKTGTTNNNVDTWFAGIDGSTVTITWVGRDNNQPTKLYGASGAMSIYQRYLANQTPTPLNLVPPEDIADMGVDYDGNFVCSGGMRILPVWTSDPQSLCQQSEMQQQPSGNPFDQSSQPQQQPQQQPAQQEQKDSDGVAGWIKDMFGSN
How it was run: (§3)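 Solubilised membranes from sonicated E. coli UB1005 served as the binding-protein source. Binding was read as inhibition of [14C]penicillin G binding.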

[9] = system: Penicillin-binding protein 3 (Escherichia coli); assay: Affinity for penicillin binding protein 3 of Escherichia coli UB1005 (DC0) was evaluated.; set-up: unit not given here
Enterococcus faecalis = assay: In vitro minimum inhibitory concentration was measured against Enterococcus faecalis ATCC 29212 strain.; format: functional; how it was run: as §2
Proteus vulgaris = assay: In vitro minimum inhibitory concentration was measured against Proteus vulgaris 1028BC (beta lactamase producer) strain.; format: functional; how it was run: as §2
Enterobacter cloacae [10] = assay: In vitro minimum inhibitory concentration was measured against Enterobacter cloacae 5699 strain.; format: functional
[11] = target: T2, Peptidoglycan D,D-transpeptidase MrdA (Escherichia coli K-12) (UniProt P0AD65); assay: Affinity for penicillin binding protein 2 of Escherichia coli UB1005 (DC0) was evaluated.; set-up: unit not given here; how it was run: as §3
T2 sequence (whole entry): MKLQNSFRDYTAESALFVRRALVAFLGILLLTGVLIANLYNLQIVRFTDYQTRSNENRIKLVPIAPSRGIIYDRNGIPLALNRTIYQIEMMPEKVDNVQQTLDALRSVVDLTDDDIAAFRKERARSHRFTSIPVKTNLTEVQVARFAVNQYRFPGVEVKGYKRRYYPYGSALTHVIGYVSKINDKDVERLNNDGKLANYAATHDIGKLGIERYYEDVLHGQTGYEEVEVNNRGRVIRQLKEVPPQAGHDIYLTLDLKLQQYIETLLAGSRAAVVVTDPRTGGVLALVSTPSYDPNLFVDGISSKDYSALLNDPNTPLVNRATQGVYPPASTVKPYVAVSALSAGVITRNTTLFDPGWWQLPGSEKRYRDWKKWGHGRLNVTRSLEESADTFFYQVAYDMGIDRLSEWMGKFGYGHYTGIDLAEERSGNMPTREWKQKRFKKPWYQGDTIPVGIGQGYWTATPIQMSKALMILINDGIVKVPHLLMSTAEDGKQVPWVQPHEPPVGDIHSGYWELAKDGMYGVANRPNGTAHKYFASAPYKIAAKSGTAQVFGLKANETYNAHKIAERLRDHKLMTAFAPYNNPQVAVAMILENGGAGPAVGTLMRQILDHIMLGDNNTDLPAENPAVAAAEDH

[12] = target: T3, Penicillin-binding protein 1A (Escherichia coli K-12) (UniProt P02918); assay: Affinity for penicillin binding protein 1a of Escherichia coli UB1005 (DC0) was evaluated.; set-up: unit not given here; how it was run: as §3
T3 sequence (whole entry): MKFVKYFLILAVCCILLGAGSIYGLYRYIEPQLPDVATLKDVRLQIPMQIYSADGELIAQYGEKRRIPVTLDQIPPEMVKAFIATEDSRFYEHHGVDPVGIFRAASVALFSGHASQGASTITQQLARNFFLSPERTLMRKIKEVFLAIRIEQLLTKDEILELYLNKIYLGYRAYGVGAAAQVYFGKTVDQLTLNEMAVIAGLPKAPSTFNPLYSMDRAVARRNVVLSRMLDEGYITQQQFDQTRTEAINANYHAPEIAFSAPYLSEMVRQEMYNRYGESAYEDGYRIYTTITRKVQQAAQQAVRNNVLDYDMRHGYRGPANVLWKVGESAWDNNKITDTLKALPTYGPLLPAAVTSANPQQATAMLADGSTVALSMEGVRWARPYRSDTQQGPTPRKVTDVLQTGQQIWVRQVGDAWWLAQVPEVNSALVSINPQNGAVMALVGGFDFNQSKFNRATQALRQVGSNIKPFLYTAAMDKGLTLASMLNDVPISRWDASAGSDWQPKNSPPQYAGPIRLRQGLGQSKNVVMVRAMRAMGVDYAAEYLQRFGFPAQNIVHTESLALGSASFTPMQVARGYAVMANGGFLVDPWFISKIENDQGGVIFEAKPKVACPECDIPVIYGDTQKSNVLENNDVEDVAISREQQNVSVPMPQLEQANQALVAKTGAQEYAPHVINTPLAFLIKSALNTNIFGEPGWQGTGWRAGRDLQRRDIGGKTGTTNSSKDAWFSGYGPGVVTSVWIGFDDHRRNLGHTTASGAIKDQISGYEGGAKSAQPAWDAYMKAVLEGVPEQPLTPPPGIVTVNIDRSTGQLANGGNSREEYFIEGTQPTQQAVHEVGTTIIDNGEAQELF

Staphylococcus aureus [13] = assay: In vitro minimum inhibitory concentration was measured against Staphylococcus aureus smith strain.; format: functional
Escherichia coli [14] = assay: In vitro minimum inhibitory concentration was measured against Escherichia coli TEM-1 (Beta lactamase producer) strain.; format: functional; how it was run: as §2
Pseudomonas aeruginosa [15] = assay: In vitro minimum inhibitory concentration was measured against Pseudomonas aeruginosa 8780 strain.; format: functional; how it was run: as §2
Streptococcus pneumoniae = assay: In vitro minimum inhibitory concentration was measured against Streptococcus pneumoniae 6301 strain; format: functional; how it was run: as §2
Streptococcus pyogenes = assay: In vitro minimum inhibitory concentration was measured against Streptococcus pyogenes 4 strain.; format: functional; how it was run: as §2
Klebsiella pneumoniae = assay: In vitro minimum inhibitory concentration was measured against Klebsiella pneumoniae A strain.; format: functional; how it was run: as §2
[16] = target: T3, Penicillin-binding protein 1A (Escherichia coli K-12); assay: Affinity against penicillin binding protein 1a of Escherichia coli UB1005 (DC0) was evaluated.
How it was run: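 Solubilized membranes from sonicated E. coli UB1005 were used. Binding to penicillin-binding proteins was measured as inhibition of [14C]penicillin G binding.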

Escherichia coli [17] = assay: Minimum inhibitory concentration against E. coli UB1005 (DC0)

SMILES	MIC (Escherichia coli [1]) [µg/mL]	MIC (Citrobacter freundii) [µg/mL]	MIC (Pseudomonas aeruginosa [2]) [µg/mL]	MIC (Escherichia coli [3]) [µg/mL]	MIC (Proteus mirabilis) [µg/mL]	MIC (Serratia marcescens) [µg/mL]	MIC (Enterobacter cloacae [4]) [µg/mL]	MIC (Staphylococcus aureus [5]) [µg/mL]	MIC (Micrococcus luteus) [µg/mL]	MIC (Staphylococcus aureus [6]) [µg/mL]	MIC (Escherichia coli [7]) [µg/mL]	Binding affinity [8]	Binding affinity [9]	MIC (Enterococcus faecalis) [µg/mL]	MIC (Proteus vulgaris) [µg/mL]	MIC (Enterobacter cloacae [10]) [µg/mL]	Binding affinity [11]	Binding affinity [12]	MIC (Staphylococcus aureus [13]) [µg/mL]	MIC (Escherichia coli [14]) [µg/mL]	also measured
CO/N=C(\C(=O)N[C@@H]1C(=O)N2C(C(=O)O)=C(CN3CCNCC3)CS[C@H]12)c1csc(N)n1	0.25 (≈ 0.519 µM)	128 (≈ 266 µM)	> 128	0.25 (≈ 0.519 µM)	0.5 (≈ 1.04 µM)	8 (≈ 16.6 µM)	128 (≈ 266 µM)	> 128	0.25 (≈ 0.519 µM)	> 128	0.25 (≈ 0.519 µM)	100	100	4 (≈ 8.31 µM)	> 128	0.5 (≈ 1.04 µM)	> 100	> 100	4 (≈ 8.31 µM)	0.5 (≈ 1.04 µM)	MIC (Pseudomonas aeruginosa [15]): 64 µg/mL (≈ 133 µM); MIC (Streptococcus pneumoniae): 0.063 µg/mL (≈ 0.131 µM); MIC (Streptococcus pyogenes): 0.031 µg/mL (≈ 0.0644 µM); MIC (Klebsiella pneumoniae): 0.125 µg/mL (≈ 0.26 µM)
CC(C)(O/N=C(\C(=O)N[C@@H]1C(=O)N2C(C(=O)[O-])=C(C[n+]3ccccc3)CS[C@H]12)c1csc(N)n1)C(=O)O	–	–	–	–	–	–	–	–	–	–	–	10	–	–	–	–	> 100	–	–	–	Binding affinity [16]: 10; MIC (Escherichia coli [17]): 0.125 µg/mL (≈ 0.229 µM)
CC(C)(O/N=C(\C(=O)N[C@@H]1C(=O)N2C(C(=O)O)=C(CN3CCN(c4cc5c(cc4F)c(=O)c(C(=O)O)cn5C4CC4)CC3)CS[C@H]12)c1csc(N)n1)C(=O)O	0.25 (≈ 0.313 µM)	0.125 (≈ 0.156 µM)	2 (≈ 2.5 µM)	0.25 (≈ 0.313 µM)	2 (≈ 2.5 µM)	1 (≈ 1.25 µM)	0.5 (≈ 0.626 µM)	16 (≈ 20 µM)	2 (≈ 2.5 µM)	8 (≈ 10 µM)	0.25 (≈ 0.313 µM)	100	2	8 (≈ 10 µM)	1 (≈ 1.25 µM)	1 (≈ 1.25 µM)	100	100	8 (≈ 10 µM)	0.5 (≈ 0.626 µM)	MIC (Escherichia coli [17]): 4 µg/mL (≈ 5.01 µM); MIC (Pseudomonas aeruginosa [15]): 8 µg/mL (≈ 10 µM); MIC (Streptococcus pneumoniae): 0.25 µg/mL (≈ 0.313 µM); MIC (Streptococcus pyogenes): 0.25 µg/mL (≈ 0.313 µM); MIC (Klebsiella pneumoniae): 0.5 µg/mL (≈ 0.626 µM)
